Source: PubChem
In the library only some 2% were active in any assay of this set; here they are far more common.
UHRF1 MBD2 ctr = UHRF1 methyl-DNA binding inhibition; inhibition, % at 4.4 µM; 370,000 compounds, 0.75% hits; Q96T88; UHRF1 binding to methylated oligo, TR-FRET; in the data active means inhibition above about 21%;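 further: UHRF1 SRA domain binding a hemimethylated CpG hairpin DNA probe; 0% = median of test compound wells and 100% = reference inhibitor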
LEDGF integ inh = blocks HIV-1 LEDGF/p75-dependent DNA integration; TR-FRET IN-LEDGF/p75 DNA integration, Eu/Cy5; inhibition, % at 3.7 µM; 370,000 compounds, 0.64% hits; AID 743269;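 active means inhibition above the screen-wide mean plus 3 SD, cut at about 13% in these data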;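 further: signal is the Cy5 over europium emission ratio at 671 and 618 nm; 0% = plate median of compound wells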
MBD2 inh = inhibitors of human MBD2 binding to methylated oligonucleotide. inhibition, % at 4.4 µM. 370,000 compounds, 0.31% hits. TR-FRET; in the data active means inhibition above about 13%
Target sequence (Q9UBB5 whole entry, looked up): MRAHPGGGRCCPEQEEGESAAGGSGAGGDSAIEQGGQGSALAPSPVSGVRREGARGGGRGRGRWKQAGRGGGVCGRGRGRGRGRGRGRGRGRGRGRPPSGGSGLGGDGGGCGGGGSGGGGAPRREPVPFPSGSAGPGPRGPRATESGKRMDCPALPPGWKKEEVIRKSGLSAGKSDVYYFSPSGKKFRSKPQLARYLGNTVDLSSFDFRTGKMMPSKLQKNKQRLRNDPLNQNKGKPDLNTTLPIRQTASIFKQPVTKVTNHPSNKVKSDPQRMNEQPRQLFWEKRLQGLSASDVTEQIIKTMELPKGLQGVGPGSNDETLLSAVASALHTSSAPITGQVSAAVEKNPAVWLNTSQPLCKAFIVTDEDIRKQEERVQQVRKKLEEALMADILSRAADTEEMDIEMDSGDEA
TCR-CD3 inh = inhibitors of human TCR-CD3 interaction. TAMRA-labeled TCR probe fluorescence, biochemical. inhibition, % at 9.4 µM. 360,000 compounds, 0.37% hits. AID 651800; in the data active means inhibition above about 19%;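 further: recombinant mutant TCR 2C K166C tagged with TAMRA read by polarization; 0% = receptor in buffer alone and 100% = receptor with positive control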
ASAP1 GAP inh = inhibitors of human ASAP1 ArfGAP activity. AID 624377. ASAP1-stimulated ARF1 GTP hydrolysis, GDP FP detection. inhibition, % at 16.5 µM. 360,000 compounds, 0.19% hits. Q9ULH1; in the data active means inhibition above about 25%;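 further: 0% = vehicle with enzyme and substrate and 100% = no enzyme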
ARFGAP1 inhibitor = rat ARFGAP1 inhibition | Arfgap1-stimulated ARF1 GTP hydrolysis, GDP FP detection | inhibition, % at 16.5 µM | AID 651572 | Q62848 | 360,000 compounds, 0.26% hits;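 active means inhibition above a per-plate limit, mean inhibition of low control wells plus 3 SD, cut at about 25% in these data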;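 further: 0% = DMSO wells with enzyme and 100% = wells lacking Arfgap1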
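Material: rat Arfgap1 GAP domain (His6, aa 1-136), purified enzyme. Also added: human ARF1(Δ1-17)-GTP substrate. Compound dosing: 16.5 µM single point, 1.26% DMSO. Timing: enzyme reaction 120 min at 25 °C after 20 min preincubation. Signal: GDP detection by fluorescence polarization. Read-out basis: percent inhibition of GAP-stimulated GDP formation, scaled between DMSO and no-Arfgap1 medians.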
Active calls of the source: *.

What do the screens show for `COC(=O)[C@]12C[C@H](CC(=O)NCCc3ccccc3OC)C(=O)N(Cc3cccc4ccccc34)C1=C[C@H](C(C)(C)C)O[C@@H]2C`?
UHRF1 MBD2 ctr: -4; LEDGF integ inh: 5; MBD2 inh: 2

What do the screens show for `COC(=O)[C@H](C)NC(=O)[C@H](CC(C)C)NC(=O)OC(C)(C)C`?
UHRF1 MBD2 ctr: -2; LEDGF integ inh: -1; MBD2 inh: 4

Results for COc1ccc(C(=O)COC(=O)Cc2c[nH]c3ccccc23)c(OC)c1 ?
UHRF1 MBD2 ctr: 1; LEDGF integ inh: -7; MBD2 inh: 4; TCR-CD3 inh: -11; ASAP1 GAP inh: -3; ARFGAP1 inhibitor: -1

Results for O=[n+]1c2c(n([O-])c3cc(F)ccc31)CCCC2 ?
UHRF1 MBD2 ctr: -3; LEDGF integ inh: 2; MBD2 inh: 1; TCR-CD3 inh: 6; ASAP1 GAP inh: -1; ARFGAP1 inhibitor: -4

What do the screens show for `Cc1cc(=O)[nH]c(-n2[nH]c(C)cc2=O)n1`?
UHRF1 MBD2 ctr: -4; LEDGF integ inh: 4; MBD2 inh: -8; TCR-CD3 inh: 1; ASAP1 GAP inh: -8; ARFGAP1 inhibitor: -6

Results for Cc1[nH]c2ccccc2c1C(=O)C(C)OC(=O)c1ccc(NC(=O)CC#N)cc1 (configuration not stated) ?
UHRF1 MBD2 ctr: -3; LEDGF integ inh: 2; MBD2 inh: -8; TCR-CD3 inh: 14; ASAP1 GAP inh: 3; ARFGAP1 inhibitor: 19

What do the screens show for `COCC1CCCCN1C(=O)c1cccc(OC2CCN(S(C)(=O)=O)CC2)c1` (configuration not stated)?
UHRF1 MBD2 ctr: 31*; LEDGF integ inh: -3; MBD2 inh: 3; TCR-CD3 inh: 2; ASAP1 GAP inh: 6; ARFGAP1 inhibitor: -11

Results for O=C(Nc1ccncc1)c1ccc2c(c1)C(=O)N(C1CCCCC1)C2=O ?
UHRF1 MBD2 ctr: 26*; LEDGF integ inh: 1; MBD2 inh: 1; TCR-CD3 inh: 5; ASAP1 GAP inh: -2; ARFGAP1 inhibitor: -4

Results for O=C(Nc1ccc2c(c1)OCCO2)c1ccc2ccccc2n1 ?
UHRF1 MBD2 ctr: 22*; LEDGF integ inh: -2; MBD2 inh: -6; TCR-CD3 inh: 8; ASAP1 GAP inh: 4; ARFGAP1 inhibitor: 2

Results for Cc1ccc(N2C(=O)CC(Sc3ncn[nH]3)C2=O)cc1C (configuration not stated) ?
UHRF1 MBD2 ctr: 22*; LEDGF integ inh: 3; MBD2 inh: 1; TCR-CD3 inh: 10; ASAP1 GAP inh: 8; ARFGAP1 inhibitor: 6

Results for Cn1c(SCc2ccccc2)nccc1=O ?
UHRF1 MBD2 ctr: 4; LEDGF integ inh: -4; MBD2 inh: 5; TCR-CD3 inh: -6; ASAP1 GAP inh: 7; ARFGAP1 inhibitor: -3

How did CSc1nccc(-c2nn(-c3ccc(C)cc3)ccc2=O)n1 do in these assays?
UHRF1 MBD2 ctr: 23*; LEDGF integ inh: 3; MBD2 inh: 9; TCR-CD3 inh: 0; ASAP1 GAP inh: -11; ARFGAP1 inhibitor: -8

How did Cc1ccc(CNC(=O)C2CC(=O)N(C3CCCC3)C2)cc1 (configuration not stated) do in these assays?
UHRF1 MBD2 ctr: 3; LEDGF integ inh: -4; MBD2 inh: 1; TCR-CD3 inh: -4; ASAP1 GAP inh: 1; ARFGAP1 inhibitor: -13

How did Fc1cccc(Cc2c(-c3cccc(Br)c3)nc3c(Cl)cc(C(F)(F)F)cn23)c1 do in these assays?
UHRF1 MBD2 ctr: 0; LEDGF integ inh: 4; MBD2 inh: 1; TCR-CD3 inh: 4; ASAP1 GAP inh: -3; ARFGAP1 inhibitor: 9

Results for S=C(NCc1ccco1)Nc1cc(-c2ccccc2)[nH]n1 ?
UHRF1 MBD2 ctr: 29*; LEDGF integ inh: 10; MBD2 inh: 6; TCR-CD3 inh: -7; ASAP1 GAP inh: 13; ARFGAP1 inhibitor: 17

What do the screens show for `CCCN1CCCc2cc(CN)ccc21`?
UHRF1 MBD2 ctr: 12; LEDGF integ inh: 35*; MBD2 inh: 3; TCR-CD3 inh: 11; ASAP1 GAP inh: -14; ARFGAP1 inhibitor: -13
